Test results: ChEMBL document CHEMBL1250544, “Diversity-oriented synthesis of cyclic acyldepsipeptides leads to the discovery of a potent antibacterial agent” (2010)
Values after ≈ are worked out from the molar mass of the structure shown.

Assays:
Staphylococcus aureus [1] = experiment: Antimicrobial activity against methicillin-susceptible Staphylococcus aureus ATCC 3556 after 24 hrs by broth microdilution assay; assay type: functional
Procedure, shortened: (§1)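 CLSI broth microdilution run in duplicate. Compounds were dissolved in DMSO and serially diluted twofold in cation-adjusted Mueller–Hinton broth (25 µg/mL calcium, 12.5 µg/mL magnesium). Inoculum was verified by colony counts on tryptic soy agar. MIC was the lowest concentration visually inhibiting >99% of colonies.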

Enterococcus faecalis [2] = experiment: Antimicrobial activity against Enterococcus faecalis clinical isolate obtained from rectal swab after 24 hrs by broth microdilution assay; assay type: functional; procedure, shortened: as §1
Enterococcus faecalis [3] = experiment: Antimicrobial activity against Enterococcus faecalis ATCC 29212 after 24 hrs by broth microdilution assay; assay type: functional; conditions: ATCC 29212, 24 h; procedure, shortened: as §1
Staphylococcus aureus [4] = experiment: Antimicrobial activity against methicillin-resistant Staphylococcus aureus from blood after 24 hrs by broth microdilution assay; assay type: functional
Procedure, shortened: (§2)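 CLSI broth microdilution in duplicate on clinical isolates from Veterans Affairs Medical Center patients. Compounds were dissolved in DMSO and serially diluted twofold in cation-adjusted Mueller–Hinton broth (25 µg/mL Ca, 12.5 µg/mL Mg). Inoculum was verified by colony counts on tryptic soy agar. MIC is the lowest concentration visually inhibiting >99%.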

Enterococcus faecalis [5] = experiment: Antimicrobial activity against vancomycin-resistant Enterococcus faecalis clinical isolate obtained from rectal swab after 24 hrs by broth microdilution assay
Enterococcus faecium = experiment: Antimicrobial activity against vancomycin-resistant Enterococcus faecium clinical isolate obtained from tissue after 24 hrs by broth microdilution assay; assay type: functional; procedure, shortened: as §2
[6] = Staphylococcus aureus, ATCC 3556, 24 h, read-out: MIC
[7] = Staphylococcus aureus, 24 h, read-out: MBC

CCCC/C=C/C(=O)N[C@@H](Cc1cccc(F)c1)C(=O)N[C@@H]1COC(=O)[C@@H]2CCCN2C(=O)[C@H](C)NC(=O)[C@@H]2CCCCN2C(=O)[C@@H]2CCCN2C1=O
MIC (Staphylococcus aureus [1]): 1.25 µg/mL (≈ 1.69 µM)
MIC (Staphylococcus aureus [1]; [6]): 1.25 µg/mL (≈ 1.69 µM)
MBC (Enterococcus faecalis [2]): 0.04 µg/mL (≈ 0.0541 µM)
MIC (Enterococcus faecalis [2]): 0.04 µg/mL (≈ 0.0541 µM)
MBC (Enterococcus faecalis [3]): 1.25 µg/mL (≈ 1.69 µM)
MIC (Enterococcus faecalis [3]): 0.16 µg/mL (≈ 0.217 µM)
MBC (Staphylococcus aureus [4]): 1.25 µg/mL (≈ 1.69 µM)
MBC (Staphylococcus aureus [4]; [7]): 1.25 µg/mL (≈ 1.69 µM)
MBC (Enterococcus faecalis [5]): 0.04 µg/mL (≈ 0.0541 µM)
MIC (Enterococcus faecalis [5]): 0.04 µg/mL (≈ 0.0541 µM)
MBC (Enterococcus faecium): 0.08 µg/mL (≈ 0.108 µM)
MIC (Enterococcus faecium): 0.08 µg/mL (≈ 0.108 µM)

CCCC/C=C/C(=O)N[C@@H](Cc1cccc(F)c1)C(=O)N[C@@H]1COC(=O)[C@@H]2CCCN2C(=O)[C@H](C)NC(=O)[C@H]2CCCCN2C(=O)[C@@H]2CCCN2C1=O
MIC (Staphylococcus aureus [1]; [6]): > 312 µg/mL
MBC (Staphylococcus aureus [4]; [7]): > 312 µg/mL

CCCC/C=C/C(=O)N[C@@H](Cc1cccc(F)c1)C(=O)N[C@@H]1COC(=O)[C@@H]2CCCN2C(=O)[C@H](C)NC(=O)[C@@H]2CC(C)CCN2C(=O)[C@@H]2CCCN2C1=O (some centres undefined)
MIC (Staphylococcus aureus [1]; [6]): 0.6 µg/mL (≈ 0.797 µM)
MBC (Enterococcus faecalis [2]): 0.04 µg/mL (≈ 0.0531 µM)
MIC (Enterococcus faecalis [2]): 0.02 µg/mL (≈ 0.0266 µM)
MBC (Enterococcus faecalis [3]): 0.08 µg/mL (≈ 0.106 µM)
MIC (Enterococcus faecalis [3]): 0.04 µg/mL (≈ 0.0531 µM)
MBC (Enterococcus faecalis [5]): 0.04 µg/mL (≈ 0.0531 µM)
MIC (Enterococcus faecalis [5]): 0.04 µg/mL (≈ 0.0531 µM)
MBC (Enterococcus faecium): 0.08 µg/mL (≈ 0.106 µM)
MIC (Enterococcus faecium): 0.04 µg/mL (≈ 0.0531 µM)

CCCC/C=C/C(=O)N[C@@H](Cc1cccc(F)c1)C(=O)N[C@@H]1COC(=O)[C@@H]2CCCN2C(=O)[C@H](C)NC(=O)[C@H]2CC(C)CCN2C(=O)[C@@H]2CCCN2C1=O (some centres undefined)
MIC (Staphylococcus aureus [1]; [6]): > 156 µg/mL

CCCC/C=C/C(=O)N[C@@H](Cc1cccc(F)c1)C(=O)N[C@@H]1COC(=O)[C@@H]2CCCN2C(=O)[C@H](C)NC(=O)C2(CCC2)N(C)C(=O)[C@@H]2CCCN2C1=O
MIC (Staphylococcus aureus [1]): >312 µg/mL
MIC (Staphylococcus aureus [1]; [6]): 312 µg/mL (≈ 422 µM)
MBC (Staphylococcus aureus [4]; [7]): > 312 µg/mL

CCCC/C=C/C(=O)N[C@@H](Cc1cccc(F)c1)C(=O)N[C@@H]1COC(=O)[C@@H]2CCCN2C(=O)[C@H](C)NC(=O)C2(CCCC2)N(C)C(=O)[C@@H]2CCCN2C1=O
MBC (Staphylococcus aureus [4]; [7]): > 312 µg/mL

CCCC/C=C/C(=O)N[C@@H](Cc1cccc(F)c1)C(=O)N[C@@H]1COC(=O)[C@@H]2CCCN2C(=O)[C@H](C)NC(=O)C2(CCCCC2)N(C)C(=O)[C@@H]2CCCN2C1=O
MBC (Staphylococcus aureus [4]; [7]): > 312 µg/mL
